Legend:
CEM-SS [1] = assay: Concentration inhibiting HIV-1 induced cytopathic effects in human T-lymphoblastic cells(CEM-SS) and essentially halted HIV-1 replication.; assay type: functional, cell-based
In short: (§1)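 CEM-SS cells kept in phenol-red-free RPMI 1640 with 5% fetal bovine serum, 2 mM L-glutamine and 50 μg/mL gentamicin, seeded at 2.0×10^5 cells/mL. Infected with HIV-1 RF (HTLV-III_RF) or left uninfected. Compound dissolved in DMSO, diluted in medium (final DMSO ≤1%), tested over <0.1 to >10 μM. Incubated 6 days at 37 °C, 5% CO2. Viability read by XTT-tetrazolium; quadruplicate infected wells, duplicate uninfected wells.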

[2] = tested on: CEM-SS cells (Homo sapiens); assay: Cytotoxicity against CEM-SS cells
CEM-SS [3] = assay: Inhibition of HIV-1 replication in CEM-SS human lymphoblastoid cells in vitro; assay type: functional, cell-based
In short: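 CEM-SS cells infected with HIV-1 RF and treated with a concentration range for 6 days at 37 °C, 5% CO2 (final DMSO ≤1%). Cell-free supernatant assayed for viral reverse transcriptase activity, p24 antigen and syncytium-forming units. Values expressed as percent of infected, untreated controls; each point is the mean of at least quadruplicate determinations.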

[4] = Apparent in vitro therapeutic induces(TI) of the compound; assay type: ADME
CEM-SS [5] = assay: Potency to inhibit HIV-1 induced cytopathic effects in human T-lymphoblastic cells(CEM-SS) and essentially halted HIV-1 replication.; assay type: functional, cell-based; in short: as §1
CEM-SS [6] = assay: Maximum protection of human T-lymphoblastic cells(CEM-SS) from cytopathic effects of HIV-1 by the compound; assay type: functional; in short: as §1

Structure (SMILES) | IC50 (CEM-SS [1]) [µM] | EC50 (CEM-SS [3]) [µM] | Therapeutic indices [4] [TI] | EC50 (CEM-SS [5]) [µM] | IC50 [2] [µM] | Max protection (CEM-SS [6]) [%]
CCCc1cc(=O)oc2c3c(c4c(c12)OC(C)(C)C=C4)O[C@H](C)[C@@H](C)[C@@H]3O [CALANOLIDE A] | 20 | 0.08 | 200 | 0.1 | 16 | 100
CCCc1cc(=O)oc2c3c(c4c(c12)OC(C)(C)C=C4)O[C@H](C)[C@H](C)[C@@H]3O [CALANOLIDE C] | 30 |  |  |  |  | 30
CCCc1cc(=O)oc2c3c(c4c(c12)OC(C)(C)C=C4)O[C@H](C)[C@@H](C)[C@H]3OC | 19 |  |  |  |  | 35
CCCc1cc(=O)oc2c3c(c4c(c12)OC(C)(C)C=C4)O[C@H](C)[C@H](C)C3=O | 27 |  |  |  |  | 
CCCc1cc(=O)oc2c3c(c4c(c12)OC(C)(C)C=C4)O[C@H](C)[C@@H](C)[C@@H]3OC | 21 |  |  |  |  | 
CCCC1CC(=O)Oc2c(C(=O)C(C)C(C)O)c(O)c3c(c21)OC(C)(C)C=C3 (stereo unspecified) [CALANOLIDE E2] | 25 |  |  |  |  | 

The next compounds have a lower IC50 (CEM-SS [1]) than those just listed; values first:

IC50 (CEM-SS [1]) [µM] | EC50 (CEM-SS [3]) [µM] | Therapeutic indices [4] [TI] | EC50 (CEM-SS [5]) [µM] | Structure (SMILES) | IC50 [2] [µM] | Max protection (CEM-SS [6]) [%]
15 |  | 37 | 0.4 | CCCc1cc(=O)oc2c3c(c4c(c12)OC(C)(C)C=C4)O[C@H](C)[C@@H](C)[C@H]3O [(+)-CALANOLIDE B] |  | 100
13 |  | 5 | 2.7 | CCCc1cc(=O)oc2c3c(c4c(c12)OC(C)(C)C=C4)O[C@H](C)[C@@H](C)[C@@H]3OC(C)=O |  | 100
